In the library only some 3.8% were active in any assay of this set; here they are far more common.
Kir21 block: inhibitors of mouse Kir2.1 inward-rectifier potassium channel; HEK293-Kir2.1, FluxOR thallium flux fluorescence; stronger effect = lower value; B-score at 10 µM; 310,000 compounds, 0.85% hits; AID 1672, 2009;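 active = fluorescence ratio B-score at or below minus 3 SD of library scores, with starting-brightness B-score within 2 SD, cut at about -4.2 in these data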;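 also: channel flux triggered by added potassium and thallium sulfate stimulus; B-score of peak minus minimum fluorescence over baseline after thallium stimulus; more negative B-score means stronger Kir2.1 block with less thallium influx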
KCNQ1 inh: inhibitors of human KCNQ1 channel, primary screen, cell-based, thallium flux, high-throughput | 310,000 compounds, 1.3% hits | AID 2642, 2010 | B-score at 10 µM | CHO-K1 KCNQ1, FluxOR thallium flux fluorescence; stronger effect = higher value;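 active = compounds whose thallium flux B-score, printed positive for inhibition, exceeds three library SD while starting fluorescence stays within three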;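 also: channel opened by potassium depolarization with thallium stimulus after 20 min compound exposure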
Target sequence (P51787 whole entry, looked up): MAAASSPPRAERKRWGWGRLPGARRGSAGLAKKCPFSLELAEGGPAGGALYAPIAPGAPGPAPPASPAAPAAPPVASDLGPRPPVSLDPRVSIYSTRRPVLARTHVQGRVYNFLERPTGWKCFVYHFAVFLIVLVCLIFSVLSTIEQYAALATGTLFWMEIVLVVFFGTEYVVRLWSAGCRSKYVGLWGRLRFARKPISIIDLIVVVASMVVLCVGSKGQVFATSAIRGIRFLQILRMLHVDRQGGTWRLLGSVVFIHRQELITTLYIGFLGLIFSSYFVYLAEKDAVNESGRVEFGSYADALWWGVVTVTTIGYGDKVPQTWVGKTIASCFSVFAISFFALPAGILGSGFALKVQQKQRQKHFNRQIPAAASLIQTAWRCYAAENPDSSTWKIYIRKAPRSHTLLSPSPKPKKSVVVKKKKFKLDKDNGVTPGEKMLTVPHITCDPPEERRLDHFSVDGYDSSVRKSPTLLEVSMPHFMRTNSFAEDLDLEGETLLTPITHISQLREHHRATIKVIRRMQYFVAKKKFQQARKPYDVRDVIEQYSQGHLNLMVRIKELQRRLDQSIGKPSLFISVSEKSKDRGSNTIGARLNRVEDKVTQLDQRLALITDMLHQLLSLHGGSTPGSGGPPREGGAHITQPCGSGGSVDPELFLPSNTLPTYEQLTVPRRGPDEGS
KCNQ1 act: potentiators or activators of KCNQ1 channel, primary screen, cell-based, thallium flux, high-throughput; B-score at 10 µM; CHO-K1 KCNQ1, thallium flux FluxOR fluorescence; stronger effect = higher value; 310,000 compounds, 0.35% hits;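 active = fluorescence ratio B-score, a plate-corrected score, at least three library SD, with initial intensity B-score within 5 SD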
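Doses: Single concentration per compound, DMSO matched to controls | Test system: KCNQ1-transfected CHO-K1 cells | Timing: 90 min dye loading and 20 min compound exposure, both at room temperature | Measured by: Kinetic FluxOR thallium fluorescence, 10-s 1-Hz baseline, 110-s post-stimulus read | Medium: Assay buffer with matched DMSO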
hERG protect: hERG rescue from dofetilide block, primary screen, cell-based, CHO-hERG, FluxOR thallium flux, dofetilide IC70; AID 1511, 2009; 310,000 compounds, 0.51% hits; activation (rescue from dofetilide block), less the hit threshold, % at 10 µM; dofetilide IC70 present; Voltage-gated inwardly rectifying potassium channel KCNH2 (Homo sapiens), Q12809;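 active = activation above the mean of controls blocked by dofetilide plus 5 SD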;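 also: thallium influx through hERG after potassium depolarization seen as dye fluorescence rise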
KCNK3 block: human KCNK3 channel inhibitors, primary screen, CHO cells, FluxOR thallium flux, B-score; Potassium channel subfamily K member 3 (Homo sapiens), O14649; FluxOR fluorescence; stronger effect = lower value; B-score at 10 µM; 340,000 compounds, 0.84% hits; AID 602410, 2012;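 active = B-score under library mean minus 4 SD, starting fluorescence ratio at most library mean plus 5 SD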;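 also: more negative B-score means stronger inhibition of thallium flux through KCNK3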
KCNK9 inh: KCNK9 potassium channel inhibitors, primary screen, HEK293 cells, thallium flux. FluxOR thallium flux fluorescence; stronger effect = lower value. B-score at 10 µM. 310,000 compounds, 1.2% hits. AID 488922, 2010;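 active = ratio B-score over 3 SD below the library mean, with starting fluorescence within 5 SD of its mean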;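 also: negative B-score means less thallium flux so channel inhibition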
KCNK9 inh conf: KCNK9 potassium channel inhibitors, confirmation, HEK293 cells, thallium flux, duplicate; FluxOR thallium flux fluorescence; AID 492992, 2010; 4,900 compounds, 43% hits; inhibition, % at 10 µM; shares compounds with KCNK9 inh;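 active = thallium signal inhibited by more than 5 SD of the compound-free buffer control wells, on both duplicate plates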
Kir2-1 spec: mouse Kir2.1 channel inhibition, confirmation, selectivity assay for KCNK9 modulator project, cell-based, HEK293, thallium flux; shares compounds with KCNK9 inh; Kir2.1 cells, FluxOR thallium flux fluorescence; inhibition, % at 10 µM; 4,900 compounds, 4% hits;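 active = thallium signal drop more than 5 SD beyond the mean of the no-compound control wells, seen in both duplicate plates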;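 also: signal is fluorescence rise after thallium addition divided by baseline fluorescence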
HEK293 Tl ctr: thallium flux in non-induced HEK293 cells, confirmation, counter-screen for KCNK9 inhibitor project, cell-based, second counter screen, non-induced KCNK9-HEK293; shares compounds with KCNK9 inh; inhibition, % at 10 µM; AID 492997, 2010; 4,900 compounds, 40% hits; FluxOR thallium flux;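 active = thallium signal drop beyond 5 SD of the untreated control mean, on both duplicate plates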
Of the large screens only hits and unclear results are named; the others gave an inactive call (follow-up assays come after a bar, where shown).

COC(=O)[C@]1(Cc2ccccc2)N[C@H](CN(C)C(=O)Nc2ccc(C(F)(F)F)cc2)[C@@H]2C(=O)N(C)C(=O)[C@@H]21	none (no result: Kir21 block, KCNQ1 inh, KCNQ1 act, hERG protect, KCNK9 inh)
COc1ccc(NC(=O)CSc2nnc(NC(=O)C3CC3)s2)cc1OC	none
CCOc1ccc(CCNC(=O)COC(=O)c2sccc2C)cc1OCC	none
CCOC(=O)C1CCCN(CCc2ccccc2)C1 (configuration not stated)	none
CCOC(=O)CSc1nc(-c2ccccc2)nc2ccccc12	none
C=CCn1c(SCc2c(C)noc2C)nc2ccccc2c1=O	none
CCN(C(=O)CSc1ncccc1C(=O)Oc1cccc([N+](=O)[O-])c1)c1cccc(C)c1	KCNK9 inh -19 | KCNK9 inh conf 52% | Kir2-1 spec inactive | HEK293 Tl ctr 28%
CC(=O)c1cccc(NC(=O)COC(=O)Cn2cnc3ccccc32)c1	none (no result: Kir21 block, KCNQ1 inh, KCNQ1 act, hERG protect, KCNK9 inh)
COC(=O)c1ccc(C(C(=O)NC2CCCCC2)N(Cc2ccc(F)cc2)C(=O)Cc2cccs2)cc1 (configuration not stated)	KCNK9 inh -11 | KCNK9 inh conf inactive | Kir2-1 spec inactive | HEK293 Tl ctr 31%
COc1ccc(OCCn2cnc3ccccc32)cc1	none
O=C(NCCSc1ccc(Br)cc1)c1ccc2nc[nH]c2c1	none
Fc1cccc(Cl)c1Cc1noc(/C=C/c2ccccc2)n1	none | KCNK9 inh conf inactive | Kir2-1 spec inactive | HEK293 Tl ctr inactive
COc1ccccc1NC(=O)CCSc1ccc(C)cc1	none
FC(F)(F)c1cccc(OCCN2CCN(Cc3ccccc3)CC2)c1	none | KCNK9 inh conf inactive | Kir2-1 spec inactive | HEK293 Tl ctr inactive
O=[N+]([O-])c1ccc(Oc2c(F)c(F)nc(N3CCCC3)c2F)cc1	KCNQ1 inh 7 | KCNK9 inh conf inactive | Kir2-1 spec inactive | HEK293 Tl ctr inactive
CCN(CC)C(=O)CSc1ncnc2c1nnn2-c1ccc(OC)cc1	none
COc1cc(OC)c(N2CC(C(=O)Nc3cccc(C(=O)NC4CC4)c3)CC2=O)cc1Cl (configuration not stated)	none (no result: Kir21 block, KCNQ1 inh, KCNQ1 act, hERG protect, KCNK9 inh)
Cc1cc(=O)oc2c(C)c(OC(C)C(=O)N3CC[C@@]4(O)CCCC[C@H]4C3)ccc12 (some centres not stated)	none
Cc1ccc2c(c1)[nH]c1c(N3CCN(Cc4ccccc4)CC3)ncnc12	none
O=C(CNC(=O)C12CC3CC(CC(C3)C1)C2)Nc1ncccc1O	none (no result: Kir21 block, KCNQ1 inh, KCNQ1 act, hERG protect, KCNK9 inh)
CCOc1ccccc1NC(=O)Cc1coc2ccc(C)cc12	KCNK9 inh -11 | KCNK9 inh conf 25% | Kir2-1 spec inactive | HEK293 Tl ctr 43%

Compound activity from PubChem.
